Data taken from ChEMBL document CHEMBL4334444, “Studies of Jatrogossone A as a Reactive Oxygen Species Inducer in Cancer Cellular Models” (J Nat Prod, 2019).
Calls of active or inactive are those of the source.

How the values were obtained:
[1] = test system: KOPN-8; experiment: Cytotoxicity against human KOPN8 cells assessed as cell viability at 0.75 to 100 uM after 72 hrs in presence of pan caspase inhibitor, Z-VAD-FMK by CellTiter-Glo assay; type: functional, cell-based
[2] = test system: KOPN-8; experiment: Antiproliferative activity against human KOPN8 cells assessed as reduction in cell viability at 0.1 to 250 uM by CellTiter-Glo assay; type: functional, cell-based
Method in brief: (§1)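 CellTiter-Glo luminescent viability readout. Cells kept at 37 °C under 5% CO2. HMEC primary cells grown in basal medium with growth kit; leukemia lines and murine BCR-ABL (WT, Bax/Bak DKO) cultured per earlier description. Positive controls: staurosporine 25 μM, gambogic acid 10 μM, a toxic quinoline. At least two biological replicates in technical triplicate; luminescence normalized to untreated controls; EC50 computed.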

[3] = test system: MCF7; experiment: Upregulation of Trx expression in human MCF7 at 1 uM after 24 hrs by Western blot analysis; type: functional, cell-based
Method in brief: (§2)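 Western blot of KOPN-8 or MCF-7 lysates, 30 μg protein per lane on 4–12% Bis-Tris SDS-PAGE and transferred to nitrocellulose. Blots were probed with an oxidative stress defense antibody cocktail (catalase, SOD1, Trx, smooth muscle actin) and tubulin, and detected with IR-dye secondaries on a LI-COR Odyssey.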

[4] = test system: MCF7; experiment: Induction of cell death in human MCF7 cells at 10 uM after 24 hrs; type: functional, cell-based
[5] = test system: KOPN-8; experiment: Upregulation of Trx expression in human KOPN8 at 1 uM after 24 hrs by Western blot analysis; type: functional, cell-based; method in brief: as §2
[6] = test system: SEM cells; experiment: Antiproliferative activity against human SEM cells assessed as reduction in cell viability at 0.1 to 250 uM by CellTiter-Glo assay; type: functional, cell-based; method in brief: as §1
[7] = test system: U2OS; experiment: Antiproliferative activity against human U2OS cells assessed as reduction in cell viability at 0.1 to 250 uM by CellTiter-Glo assay; type: functional, cell-based; method in brief: as §1
[8] = test system: B-ALL; experiment: Antiproliferative activity against mouse B-ALL cells expressing wild type BCR-ABL assessed as reduction in cell viability at 0.1 to 250 uM by CellTiter-Glo assay; type: functional, cell-based; method in brief: as §1
[9] = test system: SUM149PT; experiment: Antiproliferative activity against human SUM149 cells assessed as reduction in cell viability at 0.1 to 250 uM after 48 hrs by propidium iodide staining based fluorescence assay; type: functional
Method in brief: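 MDA-MB-231 and SUM149 seeded at 6 × 10^4 to 2 × 10^5 cells/well, cultured 24 h, then exposed for 48 h. Cells fixed in cold methanol, stained with 0.4% propidium iodide, fluorescence imaged. Viability expressed as percent surviving cells relative to vehicle wells.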

[10] = test system: MCF7; experiment: Upregulation of Trx level in human MCF7 at 1 uM after 3 to 6 hrs by Western blot analysis; type: functional, cell-based
Method in brief: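 MCF-7 cells were exposed to compound for 3 or 6 h. Lysates were made in Tris-HCl pH 7.5 RIPA-type buffer with protease/phosphatase inhibitors and quantified by BCA. 30 μg protein per lane was run on 4–12% Bis-Tris SDS-PAGE in MES and transferred to nitrocellulose. Blots were probed for thioredoxin with tubulin as reference, detected with IR-dye secondaries (1:15 000) and scanned on an infrared imager.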

[11] = test system: MDA-MB-231; experiment: Induction of ROS colocalization in mitochondria of human MDA-MB-231 cells at 30 uM incubated for 1 hr by CellROX green reagent/mitotracker deep red staining based confocal microscopic method; type: functional, cell-based
Method in brief: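 MDA-MB-231 plated at 4 × 10^4/well in phenol-red-free medium, 12 h at 37 °C; for rescue, NAC 100 μM pretreatment 0.5 h. Compound 30 μM or DMSO for 1 h, then CellROX green 5 μM final, MitoTracker Deep Red 250 nM, Hoechst 33342 500 nM (0.5 h before imaging). Washed twice, live spinning-disk confocal at 63×; two independent experiments.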

[12] = test system: HMEC; experiment: Cytotoxicity against human HMEC cells assessed as cell viability at >100 uM by CellTiter-Glo assay; type: cell-based; method in brief: as §1
[13] = Stability in DMSO assessed as micheal adduct formation by measuring intact compound incubated for 16 hrs in presence of NAC by LC-MS analysis; type: physicochemical
[14] = Stability in DMSO assessed as micheal adduct formation by measuring intact compound incubated for 16 hrs in presence of glutathione by NMR analysis; type: physicochemical
[15] = test system: MCF7; experiment: Induction of apoptosis in human MCF7 cells assessed as increase in cleaved PARP 1 level at 1 to 100 uM after 24 hrs by Western blot analysis; type: functional, cell-based
Method in brief: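 Western blot of KOPN-8 and MCF-7 lysates made in RIPA-type buffer (Tris pH 7.5, Triton X-100, deoxycholate, SDS) with protease and phosphatase inhibitors. 30 μg protein per lane was run on 4–12% Bis-Tris SDS-PAGE and transferred to nitrocellulose. Blots were probed for cleaved caspase-7 and PARP-1 and detected with IR-dye secondaries. Menadione served as positive control: 10 μM in KOPN-8, 30 μM in MCF-7. Blots are representative of three independent experiments.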

[16] = Stability in DMSO assessed as micheal adduct formation by measuring intact compound incubated for 16 hrs in presence of NAC by NMR analysis; type: physicochemical
[17] = test system: KOPN-8; experiment: Cell cycle arrest in human KOPN8 cells assessed as decrease in accumulation at S phase at 10 uM incubated for 24 hrs by propidium iodide staining based flow cytometric analysis relative to control; type: functional; settings: KOPN-8, 24 h
Method in brief: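 KOPN-8 plated at 1.00 × 10^6 cells/plate, held 12 h at 37 °C, treated 24 h at 10 μM; DMSO vehicle and 2 μM staurosporine as controls. Cells fixed in cold methanol, RNase-treated, stained with PI (50 μg/mL); cell-cycle distribution by flow cytometry.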

[18] = test system: B-ALL; experiment: Cytotoxicity against BCR-ABL p185-positive mouse B-ALL cells overexpressing human BCL-2 assessed as inhibition of cell viability after 24 hrs by AnnexinV-FITC/propidium iodide staining based flow cytometric analysis; type: functional
[19] = test system: KOPN-8; experiment: Induction of apoptosis in human KOPN8 cells assessed as decrease in viable cells at 10 uM after 24 hrs by Annexin V-FITC and propidium iodide staining based flow cytometry; type: functional, cell-based
Method in brief: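 KOPN-8 cells were plated at 1.00 × 10^6 per plate and held 12 h at 37 °C, then treated 24 h; positive control 2 μM staurosporine, vehicle DMSO. Cells were stained with Annexin V-FITC and PI and analysed by flow cytometry (FACSCalibur). Profiles are representative of three independent biological replicates.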

[20] = test system: KOPN-8; experiment: Decrease in cell viability in human KOPN8 cells incubated for 24 hrs by GF-AFC reagent based ApoTox-Glo triplex assay; type: functional
Method in brief: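 ApoTox-Glo Triplex: cells held 12 h at 37 °C, then treated 24 h (100−0.15 μM). Viability/cytotoxicity reagent added, shaken, 30 min at 37 °C; viability read as GF-AFC fluorescence at 400Ex/505Em. Caspase-Glo 3/7 then added, 0.5 h at room temperature, luminescence read. Mean ± SEM of three independent experiments.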

[21] = Stability in CH3CN assessed as micheal adduct formation by measuring intact compound incubated for 16 hrs in presence of glutathione by NMR analysis; type: physicochemical

CC1=C2CC(C)(C)/C=C/C(=O)/C(C)=C\C3=C[C@H](C)C[C@]3(O2)C1=O [JATROPHONE]
active: inhibition [2] | Activity [4] | inhibition [6] | inhibition [7] | inhibition [8] | inhibition [9] | Activity [10]
inactive: Activity [1] | Activity [3] | Activity [5]

CC(=O)O[C@H]1/C2=C/[C@@H](C)C(=O)C[C@H]3[C@@H](/C=C(\C)C(=O)[C@H]2C[C@H]1C)C3(C)C
7.52 µM: IC50 [18]
active: Activity [11] | Activity [15] | Activity [19] | inhibition [20] Dose-dependent effect
Stable: Stability [13] | Stability [14] | Stability [16] | Stability [21]
Non-Toxic: Activity [12]
5%: inhibition at 10 µM [17]
